Measurements: ChEMBL document CHEMBL4251686, “Withaferin A and Withanolide D Analogues with Dual Heat-Shock-Inducing and Cytotoxic Activities: Semisynthesis and Biological Evaluation” (J Nat Prod, 2018)
Activity calls are given as the source filed them. The calls are words filed in the database; no cut-off is given here. Residues, ends and D or L forms follow the SMILES beside them. *: point of attachment. Cbz = O=C(OCc1ccccc1)*

Tests used:
[1] = system: HEK-293T; test: Induction of heat shock response in GFP-tagged human 293T cells at 1 to 5 uM after overnight incubation by luciferase reporter gene based luminometric method; type: functional, cell-based
Summary of the method: (§1)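 Heat-shock reporter 293T cells (GFP–firefly luciferase under HSP70B′ promoter elements, FACS-enriched high responders) were seeded at 20 000 cells/well in 384-well plates and exposed to compounds at 1.0 or 5.0 μM overnight. Luciferase activity measured by luminometer. Maximal induction expressed as fold over control (Log2), mean of two biological replicates.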

[2] = system: HEK-293T; test: Induction of heat shock response in GFP-tagged human 293T cells after overnight incubation by luciferase reporter gene based luminometric method relative to control; type: functional
[3] = system: HEK-293T; test: Induction of heat shock response in GFP-tagged human 293T cells at 1 uM after overnight incubation by luciferase reporter gene based luminometric method; type: functional, cell-based; summary of the method: as §1
[4] = Cytotoxicity against human CHP100 cells assessed as reduction in cell viability after 24 hrs by resazurin dye based Alamar blue assay; type: functional; settings: CHP100, 24 h
[5] = system: HEK-293T; test: Cytotoxicity against human 293T cells assessed as reduction in cell viability after 72 hrs by resazurin dye based Alamar blue assay; type: functional
[6] = system: HEK-293T; test: Ratio of induction of heat shock response in GFP-tagged human 293T cells to IC50 for cytotoxicity against human 293T cells; type: functional
[7] = system: HEK-293T; test: Induction of heat shock response in GFP-tagged human 293T cells at 5 uM after overnight incubation by luciferase reporter gene based luminometric method; type: functional, cell-based; summary of the method: as §1

SMILES: CC(=O)OCC1=C(C)C[C@H]([C@@H](C)[C@H]2CC[C@H]3[C@@H]4C[C@H]5O[C@]56[C@@H](OC(C)=O)C=CC(=O)[C@]6(C)[C@H]4CC[C@]23C)OC1=O
- Activity [1]: Active
- AUC [2]: 351

SMILES: CC1=C(C)C(=O)O[C@@H]([C@](C)(O)[C@H]2CC[C@H]3[C@@H]4C[C@H]5O[C@]56C(=O)C=CC(=O)[C@]6(C)[C@H]4CC[C@]23C)C1
- Activity [3]: Active

SMILES: CC(=O)O[C@H]1C=CC(=O)[C@]2(C)[C@H]3CC[C@]4(C)[C@@H]([C@@](C)(O)[C@H]5CC(C)=C(C)C(=O)O5)CC[C@H]4[C@@H]3C[C@H]3O[C@]132
- Activity [3]: Active
- IC50 [4]: 292 nM
- IC50 [5]: 141 nM
- Ratio [6]: 0.5

SMILES: CC(=O)OCC1=C(C)C[C@H]([C@@H](C)[C@H]2[C@@H](OC(C)=O)C[C@H]3[C@@H]4C[C@H](I)[C@]5(O)[C@@H](OC(C)=O)C=CC(=O)[C@]5(C)[C@H]4CC[C@]23C)OC1=O
- Activity [1]: Active
- IC50 [4]: 466 nM
- IC50 [5]: 417 nM
- AUC [2]: 235
- Ratio [6]: 0.56

SMILES: CC(=O)OCC1=C(C)C[C@H]([C@@H](C)[C@H]2[C@@H](OC(C)=O)C[C@H]3[C@@H]4C[C@H]5O[C@]56[C@@H](OC(C)=O)C=CC(=O)[C@]6(C)[C@H]4CC[C@]23C)OC1=O
- Activity [1]: Active
- IC50 [4]: 59 nM
- IC50 [5]: 88 nM
- AUC [2]: 196
- Ratio [6]: 2.23

SMILES: CC1=C(C)C(=O)O[C@@H]([C@](C)(O)[C@H]2CC[C@H]3[C@@H]4C[C@H]5O[C@]56[C@@H](O)C=CC(=O)[C@]6(C)[C@H]4CC[C@]23C)C1 [WITHANOLIDE D]
- Activity [3]: Active
- IC50 [4]: 324 nM
- IC50 [5]: 710 nM
- AUC [2]: 13
- Ratio [6]: 0.02

SMILES: CC(=O)O[C@H]1C[C@H]2[C@@H]3C[C@H]4O[C@]45[C@@H](OC(C)=O)C=CC(=O)[C@]5(C)[C@H]3CC[C@]2(C)[C@H]1[C@@](C)(O)[C@H]1CC(C)=C(C)C(=O)O1
- Activity [3]: Active

SMILES: CC1=C(CO)C(=O)O[C@@H]([C@@H](C)[C@H]2CC[C@H]3[C@@H]4C[C@H]5O[C@]56[C@@H](O)C=CC(=O)[C@]6(C)[C@H]4CC[C@]23C)C1 [WITHAFERIN A]
- Activity [1]: Active
- IC50 [4]: 424 nM
- IC50 [5]: 299 nM
- AUC [2]: 68
- Ratio [6]: 0.23

SMILES: CC(=O)OCC1=C(C)C[C@H]([C@@H](C)[C@H]2CC[C@H]3[C@@H]4C[C@H]5O[C@]56[C@@H](OC(C)=O)C=CC(=O)[C@]6(C)[C@H]4C[C@@H](OC(C)=O)[C@]23C)OC1=O
- Activity [1]: Active
- IC50 [4]: 120 nM
- IC50 [5]: 116 nM
- AUC [2]: 419
- Ratio [6]: 3.61

SMILES: CC(=O)OCC1=C(C)C[C@H]([C@@H](C)[C@H]2CC[C@H]3[C@@H]4C[C@H]5O[C@]56[C@H](OC(C)=O)C=CC(=O)[C@]6(C)[C@H]4CC[C@]23C)OC1=O
- Activity [1]: Active

SMILES: CC1=C(CO)C(=O)O[C@@H]([C@@H](C)[C@H]2CC[C@H]3[C@@H]4C[C@H]5O[C@]56[C@H](O)C=CC(=O)[C@]6(C)[C@H]4CC[C@]23C)C1
- Activity [7]: Active
- IC50 [4]: 311 nM
- IC50 [5]: 250 nM
- AUC [2]: 44
- Ratio [6]: 0.18

SMILES: CC(C)c1cc(-c2n[nH]c(=O)n2-c2ccc3c(ccn3C)c2)c(O)cc1O [GANETESPIB]
- AUC [2]: 59

SMILES: CC(C)C[C@@H](C=O)NC(=O)[C@H](CC(C)C)NC(=O)[C@H](CC(C)C)NC(=O)OCc1ccccc1 [MG-132] (Cbz-Leu-Leu-Leu-aldehyde)
- AUC [2]: 332
